For four compounds, IC50 results are on record in ChEMBL document CHEMBL1765085, “Cytotoxic and apoptosis-inducing activities of triterpene acids from Poria cocos” (J Nat Prod, 2011).

One may read the IC50 as the point on the concentration scale where inhibition reaches its midpoint.

Test system in one assay: not listed separately
Put plainly: Cytotoxicity in human AZ-521 cells assessed as cell viability after 48 hrs by MTT assay. It counts as functional, cell-based. The conditions noted are these: AZ-521, 48 h.
Consider `C=C(CCC(C(=O)O)[C@H]1CC[C@@]2(C)C3=CC[C@H]4C(C)(C)C(=O)CC[C@]4(C)C3=CC[C@]12C)C(C)C` (stereo not given in full) [DEHYDROEBURICONIC ACID], for which the IC50 is more than 100 µM.

On to `C=C(CC[C@@H](CO)[C@H]1CC[C@@]2(C)C3=CC[C@@H](C(=C)C)[C@](C)(CCCO)C3=CC[C@]12C)C(C)C` [PORICOTRIOL C], for which the IC50 is 13.3 µM.

As to `C=C(CC[C@@H](CO)[C@H]1[C@H](O)C[C@@]2(C)C3=C(CC[C@]12C)[C@@](C)(CCCO)[C@H](C(=C)C)CC3)C(C)C`, the IC50 was more than 100 µM.

As to `C=C(CC[C@@H](C(=O)O)[C@H]1[C@H](O)C[C@@]2(C)C3=C(CC[C@]12C)[C@@](C)(CCC(=O)O)[C@H](C(=C)C)CC3)C(C)C` [PORICOIC ACID H], the IC50 was more than 100 µM.

Another assay has as its system DU-145. Put plainly: Cytotoxicity in human DU145 cells assessed as cell viability after 48 hrs by MTT assay. In kind it is functional, cell-based. The following applies: DU-145, 48 h. The essentials:
(§1)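 Growth conditions: RPMI 1640 for HL60, CRL1579, NIH:OVCAR-3, SK-BR-3, DU145 and PANC-1; D-MEM for A549; MEM for WI-38; all with 10% FBS and antibiotics, 37 °C, 5% CO2. Seeded at 3 × 10^3 cells/well (OVCAR-3 1 × 10^4), then treated 48 h with 10^-4 to 10^-6 M. MTT for 3 h, formazan dissolved in 0.04 M HCl/2-propanol, A570/630. IC50 (50% growth inhibition) from triplicates.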
(In general: Tetrazolium assays rely on reduction of a dye to a coloured formazan, in cell work by metabolically active cells.)
For `C=C(CCC(C(=O)O)[C@H]1CC[C@@]2(C)C3=CC[C@H]4C(C)(C)C(=O)CC[C@]4(C)C3=CC[C@]12C)C(C)C` (stereo not given in full) [DEHYDROEBURICONIC ACID], the IC50 was more than 100 µM.

In the case of `C=C(CC[C@@H](CO)[C@H]1CC[C@@]2(C)C3=CC[C@@H](C(=C)C)[C@](C)(CCCO)C3=CC[C@]12C)C(C)C` [PORICOTRIOL C], the IC50 came to 20.3 µM.

Regarding `C=C(CC[C@@H](CO)[C@H]1[C@H](O)C[C@@]2(C)C3=C(CC[C@]12C)[C@@](C)(CCCO)[C@H](C(=C)C)CC3)C(C)C`, the IC50 was more than 100 µM.

As to `C=C(CC[C@@H](C(=O)O)[C@H]1[C@H](O)C[C@@]2(C)C3=C(CC[C@]12C)[C@@](C)(CCC(=O)O)[C@H](C(=C)C)CC3)C(C)C` [PORICOIC ACID H], the IC50 is more than 100 µM.

The next assay relates to PANC-1. Put plainly: Cytotoxicity in human PANC1 cells assessed as cell viability after 48 hrs by MTT assay. In kind it is functional, cell-based. The conditions noted are these: PANC-1, 48 h. The essentials: as §1
On to `C=C(CCC(C(=O)O)[C@H]1CC[C@@]2(C)C3=CC[C@H]4C(C)(C)C(=O)CC[C@]4(C)C3=CC[C@]12C)C(C)C` (stereo not given in full) [DEHYDROEBURICONIC ACID], for which the IC50 amounted to 5.5 µM.

As for `C=C(CC[C@@H](CO)[C@H]1CC[C@@]2(C)C3=CC[C@@H](C(=C)C)[C@](C)(CCCO)C3=CC[C@]12C)C(C)C` [PORICOTRIOL C], the IC50 worked out at 91.3 µM.

On to `C=C(CC[C@@H](CO)[C@H]1[C@H](O)C[C@@]2(C)C3=C(CC[C@]12C)[C@@](C)(CCCO)[C@H](C(=C)C)CC3)C(C)C`, for which the IC50 was more than 100 µM.

Consider `C=C(CC[C@@H](C(=O)O)[C@H]1[C@H](O)C[C@@]2(C)C3=C(CC[C@]12C)[C@@](C)(CCC(=O)O)[C@H](C(=C)C)CC3)C(C)C` [PORICOIC ACID H], for which the IC50 is more than 100 µM.

The next assay has as its system HL-60. Put plainly: Cytotoxicity in human HL60 cells assessed as cell viability after 48 hrs by MTT assay. The following applies: HL-60, 48 h. It counts as functional, cell-based. The essentials:
as §1
On to `C=C(CCC(C(=O)O)[C@H]1CC[C@@]2(C)C3=CC[C@H]4C(C)(C)C(=O)CC[C@]4(C)C3=CC[C@]12C)C(C)C` (stereo not given in full) [DEHYDROEBURICONIC ACID], for which the IC50 was determined as 29.2 µM.

As to `C=C(CC[C@@H](CO)[C@H]1CC[C@@]2(C)C3=CC[C@@H](C(=C)C)[C@](C)(CCCO)C3=CC[C@]12C)C(C)C` [PORICOTRIOL C], the IC50 turned out to be 12.3 µM.

As to `C=C(CC[C@@H](CO)[C@H]1[C@H](O)C[C@@]2(C)C3=C(CC[C@]12C)[C@@](C)(CCCO)[C@H](C(=C)C)CC3)C(C)C`, the IC50 is 2.9 µM.

A further assay deals with A549. Nature of the assay: Cytotoxicity in human A549 cells assessed as cell viability after 48 hrs by MTT assay. The conditions noted are these: A549, 48 h. It counts as functional, cell-based. The essentials:
as §1
On to `C=C(CCC(C(=O)O)[C@H]1CC[C@@]2(C)C3=CC[C@H]4C(C)(C)C(=O)CC[C@]4(C)C3=CC[C@]12C)C(C)C` (stereo not given in full) [DEHYDROEBURICONIC ACID], for which the IC50 was found to be 10 µM.

Consider `C=C(CC[C@@H](CO)[C@H]1CC[C@@]2(C)C3=CC[C@@H](C(=C)C)[C@](C)(CCCO)C3=CC[C@]12C)C(C)C` [PORICOTRIOL C], for which the IC50 was determined as 80 µM.

For `C=C(CC[C@@H](CO)[C@H]1[C@H](O)C[C@@]2(C)C3=C(CC[C@]12C)[C@@](C)(CCCO)[C@H](C(=C)C)CC3)C(C)C`, the half-inhibitory concentration (IC50) was determined as 41.2 µM.

As for `C=C(CC[C@@H](C(=O)O)[C@H]1[C@H](O)C[C@@]2(C)C3=C(CC[C@]12C)[C@@](C)(CCC(=O)O)[C@H](C(=C)C)CC3)C(C)C` [PORICOIC ACID H], the half-maximal inhibitory concentration (IC50) is more than 100 µM.

The subject of a further assay is OVCAR-3. Put plainly: Cytotoxicity in human OVCAR3 cells assessed as cell viability after 48 hrs by MTT assay. It counts as functional, cell-based. The conditions noted are these: OVCAR-3, 48 h. An outline of the steps: as §1
With `C=C(CCC(C(=O)O)[C@H]1CC[C@@]2(C)C3=CC[C@H]4C(C)(C)C(=O)CC[C@]4(C)C3=CC[C@]12C)C(C)C` (stereo not given in full) [DEHYDROEBURICONIC ACID], the IC50 was 37.7 µM.

As to `C=C(CC[C@@H](CO)[C@H]1CC[C@@]2(C)C3=CC[C@@H](C(=C)C)[C@](C)(CCCO)C3=CC[C@]12C)C(C)C` [PORICOTRIOL C], the IC50 was 70.3 µM.

Turning to `C=C(CC[C@@H](CO)[C@H]1[C@H](O)C[C@@]2(C)C3=C(CC[C@]12C)[C@@](C)(CCCO)[C@H](C(=C)C)CC3)C(C)C`, the IC50 is more than 100 µM.

For the compound `C=C(CC[C@@H](C(=O)O)[C@H]1[C@H](O)C[C@@]2(C)C3=C(CC[C@]12C)[C@@](C)(CCC(=O)O)[C@H](C(=C)C)CC3)C(C)C` [PORICOIC ACID H], the IC50 was more than 100 µM.

Test system in another assay: not listed separately
Nature of the assay: Cytotoxicity in human CRL1579 cells assessed as cell viability after 48 hrs by MTT assay. In kind it is functional, cell-based.
Details: not given
An outline of the steps: as §1
Take `C=C(CCC(C(=O)O)[C@H]1CC[C@@]2(C)C3=CC[C@H]4C(C)(C)C(=O)CC[C@]4(C)C3=CC[C@]12C)C(C)C` (stereo not given in full) [DEHYDROEBURICONIC ACID]: the IC50 was found to be 89.7 µM.

For the compound `C=C(CC[C@@H](CO)[C@H]1CC[C@@]2(C)C3=CC[C@@H](C(=C)C)[C@](C)(CCCO)C3=CC[C@]12C)C(C)C` [PORICOTRIOL C], the IC50 turned out to be 76.4 µM.

Turning to `C=C(CC[C@@H](CO)[C@H]1[C@H](O)C[C@@]2(C)C3=C(CC[C@]12C)[C@@](C)(CCCO)[C@H](C(=C)C)CC3)C(C)C`, the IC50 turned out to be 9.9 µM.

The next assay relates to SK-BR-3. Put plainly: Cytotoxicity in human SK-BR-3 cells assessed as cell viability after 48 hrs by MTT assay. It counts as functional, cell-based. The conditions noted are these: SK-BR-3, 48 h. The essentials:
as §1
In the case of `C=C(CCC(C(=O)O)[C@H]1CC[C@@]2(C)C3=CC[C@H]4C(C)(C)C(=O)CC[C@]4(C)C3=CC[C@]12C)C(C)C` (stereo not given in full) [DEHYDROEBURICONIC ACID], the IC50 came out at 12.2 µM.

For the compound `C=C(CC[C@@H](CO)[C@H]1CC[C@@]2(C)C3=CC[C@@H](C(=C)C)[C@](C)(CCCO)C3=CC[C@]12C)C(C)C` [PORICOTRIOL C], the IC50 stood at 11 µM.

In the case of `C=C(CC[C@@H](CO)[C@H]1[C@H](O)C[C@@]2(C)C3=C(CC[C@]12C)[C@@](C)(CCCO)[C@H](C(=C)C)CC3)C(C)C`, the IC50 amounted to 51.3 µM.

For `C=C(CC[C@@H](C(=O)O)[C@H]1[C@H](O)C[C@@]2(C)C3=C(CC[C@]12C)[C@@](C)(CCC(=O)O)[C@H](C(=C)C)CC3)C(C)C` [PORICOIC ACID H], the IC50 is more than 100 µM.
